Screens from PubChem.
In the library only some 4.9% were active in any assay of this set; here they are far more common.
APP 5'UTR act: APP 5'UTR luciferase reporter activation; SH-SY5Y APP 5'UTR luciferase reporter, luminescence; zero percent = DMSO vehicle wells; activation, % at 2 µM; 190,000 tested, 1% active;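 active means activation above a set limit, based on mean plus 3 SD of controls, cut at about 140% in these data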
NF-kB neuron act: raises NF-kB expression in human neuronal cells; NF-kB reporter expression; active compounds read high; fold change at 12.5 µM; 190,000 tested, 1.6% active; AID 1239; in the data active means fold change above about 3.3
STAT3 blocker: inhibitors of IL-6 induced STAT3 signaling; U3A cells, IL-6 STAT3-luciferase reporter, luminescence; host cell line lacks STAT1; inhibition, % at 5.5 µM; 190,000 tested, 0.89% active; AID 862;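 active means inhibition above the mean inhibition across all screened compounds plus 3 SD, cut at about 44% in these data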;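 further: 0% = DMSO only wells and 100% = 100 µM nifuroxazide control wells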
STAT3 activator: STAT3 signaling activation | U3A cells, IL-6 STAT3-luciferase reporter, luminescence; 100% = signal with IL-6 EC80 alone | activation (% of control), % at 5.6 µM | 190,000 tested, 0.91% active | AID 871;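 active means activation above the screen-wide mean of compound activation plus 3 SD, cut at about 130% in these data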;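 further: 0% = background luminescence of wells with medium and substrate only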
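Test system: Human STAT1-deficient U3A cells with stable STAT3-luciferase reporter | Also added: Interleukin-6, 33 ng/mL | Timing: Compound pre-incubation 1 h before IL-6, then 6 h stimulation at 37 °C | Technique: Luciferase reporter luminescence | Read-out: Percent of IL-6-only median luminescence | Benchmarks: IL-6-only wells as 100% reference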
STAT1 act: activators of IFN-gamma induced STAT1 signaling. AID 932. 200,000 tested, 2.6% active. activation (% of control), % at 5.5 µM. NIH 3T3 STAT1-luciferase reporter, luminescence; 100% = IFN-gamma alone, no compound;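 active means activation above the screen-wide mean activation plus 3 SD, cut at about 130% in these data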;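 further: raw ratio to IFN-gamma control signal so 100% means no change and 0% no light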
STAT1 blocker: STAT1 signaling inhibition | NIH 3T3 STAT1-luciferase reporter, IFN-gamma, luminescence | inhibition, % at 5.5 µM | 200,000 tested, 0.35% active | AID 920;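 active means inhibition above a set limit, the mean inhibition across all tested compounds plus 3 SD, cut at about 34% in these data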;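 further: 0% = IFN-gamma with DMSO and 100% = IFN-gamma with 300 µM nifuroxazide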
Starred values were filed as active, the others as inactive.

SMILES | APP 5'UTR act | NF-kB neuron act | STAT3 blocker | STAT3 activator | STAT1 act | STAT1 blocker
O=C1C(Cl)=C(NC2CCCCC2)C(=O)N1c1ccc(Cl)cc1 | -14 | 2.1 | -8 | 110 | 141* | -45
O=C(CN1CCN(S(=O)(=O)c2ccccc2F)CC1)NC1CCCC1 | 12 | 0.99 | 14 | 92 | 101 | -3
CCCCn1nnc(NC(=O)c2cc3ccccc3o2)n1 | 25 | 2 | -1 | 104 | 135* | -28
CC(C)(C)NC(=O)CSc1nc(-c2ccc(F)cc2)cs1 | 77 | 4.7* | 11 | 93 | 141* | -47
Cc1c(NC(=O)CSCc2c(F)cccc2Cl)c(=O)n(-c2ccccc2)n1C | 4 | 1.1 | 10 | 96 | 100 | -3
Cc1ccc(-c2noc(/C=C/c3ccccc3)n2)cc1 | -14 | 2.1 | 10 | 100 | 117 | -19
CCN(C(=O)CN1CCOCC1)c1c(N)n(Cc2ccccc2)c(=O)[nH]c1=O | -4 | 1.1 | 9 | 94 | 91 | 9
Cn1ncc2c(Nc3ccc4ccccc4c3)ncnc21 | 81 | 2.5 | 2 | 103 | 145* | -50
Cc1[nH]c2ccc(C(=O)N3CCCCC3)cc2c1C | 140* | 4.2* | -8 | 109 | 145* | -51
CCOC(=O)c1c(C)nc(-c2ccccc2)nc1N | 123 | 4* | -57 | 152* | 148* | -53
CC1CC(C)CN(c2ncnc3c2cnn3Cc2ccc(Cl)cc2)C1 (configuration not stated) | -6 | 0.86 | 7 | 96 | 97 | 3
O=C1c2cccnc2C(=O)N1C1CCCCC1 | 4 | 1 | -2 | 105 | 90 | 11
O=C1N/C(=C/c2ccc(N3CCOCC3)o2)C(=O)N1c1cccc(Cl)c1 | -76 | 1.6 | 17 | 93 | 130* | -32
O=C(N1CCCC1)C(F)(F)Oc1ccc(F)cc1 | 20 | 0.88 | 9 | 96 | 104 | -7
C/C(=N\Nc1ccc(Cl)c(C(=O)O)c1)c1ccc2c(c1)OCO2 | 22 | 1.9 | -8 | 108 | 131* | -34
Nc1ccc(/C=C/C(=O)c2cccs2)cc1 | 143* | 5.9* | 4 | 99 | 122 | -26
Cc1cccc(OC(C)C(=O)N/N=C\c2ccncc2)c1 (configuration not stated) | 8 | 1 | 16 | 90 | 89 | 11
Cc1ccc(NC(=O)c2ccc(CSc3nccc(C)n3)cc2)cc1 | 19 | 1 | 4 | 101 | 99 | 1
O=C(c1ccc(Cl)cc1)c1c[nH]c(C(=O)NNc2ccccc2)c1 | 9 | 1.3 | 11 | 98 | 97 | 3
CC(=O)c1c(C)nn(CC(O)COc2ccc3ccccc3c2)c1C (configuration not stated) | 15 | 0.9 | 4 | 100 | 95 | 3
CC(=O)c1cnc(Nc2ccc(C)cc2)s1 | 41 | 1.7 | 8 | 98 | 137* | -43
O=C(NCCC1=CCCCC1)c1ccc(CN2CCOCC2)cc1 | 102 | 2.6 | -5 | 106 | 134* | -37
COc1cc(/C=N/Nc2ccccc2)ccc1OC(=O)c1cccs1 | 5 | 1.6 | -18 | 111 | 99 | 1
CC(=O)Oc1ccc(N(c2ccccc2)S(=O)(=O)c2ccc(C)cc2)cc1 | 47 | 1.2 | -4 | 104 | 105 | -6
CCCCn1c(SCC(=O)N2CCOCC2)nnc1-c1cccs1 | -2 | 1.1 | -2 | 107 | 97 | 3
SMILES | APP 5'UTR act | NF-kB neuron act | STAT3 blocker | STAT3 activator | STAT1 act | STAT1 blocker
Cc1ccc(Nc2nc(C)cs2)cc1 | 199* | 0.94 | 20 | 85 | 130* | -35
O=C(NCc1ccc2c(c1)OCO2)C1CCCN1S(=O)(=O)c1ccc(Cl)cc1 (configuration not stated) | 14 | 1.1 | 0 | 102 | 94 | 5
Cc1cc(C)nc(Sc2nc(C)nc3c2oc2ccccc23)n1 | -6 | 7.4* | -28 | 127 | 98 | 2
O=C(O)CCCCCn1c(SCc2cc(=O)n3ccccc3n2)nc2ccsc2c1=O | -15 | 0.92 | 12 | 93 | 101 | -1
O=C(Oc1ccc(-c2cnc3ccccc3n2)cc1)c1ccc(Cl)c([N+](=O)[O-])c1 | 138* | 1.8 | 10 | 98 | 125 | -27
COc1ccc(/C=C/C2=NN(Cc3ccccc3)C(=O)CC2)cc1 | -10 | 1.3 | 6 | 97 | 96 | 5
